Screening results as filed in PubChem.
Compounds with a hit are over-represented: about 2.6% of the library has one in this group of screens.
SENP1 FRET inh: blocks the human SENP1 SUMO protease catalytic domain | Q9P0U3 | recombinant SENP1 catalytic domain, CyPet-SUMO1-YPet FRET cleavage | inhibition, % at 10 µM | 0.21% of 360,000 active;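 active means inhibition at least 30% at 10 µM, raw YFP signal under a set limit, fluorescence ratio 0.5 to 1.5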;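 further: 0% = enzyme with DMSO and 100% = no enzyme wells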
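Compound: 10 µM single point, 0.5% DMSO; Test system: hSENP1 catalytic domain, recombinant; Timing: 50 min reaction at room temperature; Technique: FRET, CFP and YFP emission; Control set: no-enzyme wells low, DMSO-plus-enzyme wells high control.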
SENP7 block: blocks the human protease SENP7 | inhibition, % at 5 µM | 1.5% of 330,000 active | AID 434973 | Q9BQF6 | recombinant SENP7, Z-RLRGG-aminoluciferin luminescence, 40 min;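 active means inhibition above about 50% at the single test dose, limit read from the data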;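 further: plate controls were DMSO with enzyme for no effect and no enzyme buffer wells for full effect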
Target sequence (Q9BQF6 706-1050 limits assumed): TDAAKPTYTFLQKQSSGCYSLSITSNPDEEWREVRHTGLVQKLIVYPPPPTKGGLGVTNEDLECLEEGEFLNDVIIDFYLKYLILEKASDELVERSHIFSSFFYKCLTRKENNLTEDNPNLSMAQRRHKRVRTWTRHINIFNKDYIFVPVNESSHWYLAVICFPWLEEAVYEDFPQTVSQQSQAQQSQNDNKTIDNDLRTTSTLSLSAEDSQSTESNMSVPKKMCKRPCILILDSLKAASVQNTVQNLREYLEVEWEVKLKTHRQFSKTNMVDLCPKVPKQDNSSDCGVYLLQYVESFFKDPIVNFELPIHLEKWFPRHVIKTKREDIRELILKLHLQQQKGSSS
SENP8 block-1: SENP8 protease inhibition | inhibition, % at 10 µM | purified SENP8, Z-RLRGG-aminoluciferin cleavage, luminescence | 1.2% of 330,000 active; in the data active means inhibition above about 50%
Target sequence (Q96LD8 whole entry, looked up): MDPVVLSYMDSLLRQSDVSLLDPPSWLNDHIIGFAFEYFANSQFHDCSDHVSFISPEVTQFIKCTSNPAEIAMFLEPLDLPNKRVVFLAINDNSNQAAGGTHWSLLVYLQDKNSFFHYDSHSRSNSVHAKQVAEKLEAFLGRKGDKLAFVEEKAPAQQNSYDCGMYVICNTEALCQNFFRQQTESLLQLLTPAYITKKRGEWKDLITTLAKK
SENP6 block: SENP6 protease inhibition; Q9GZR1; Recombinant SENP6 catalytic domain, aminoluciferin luminescence; inhibition, % at 10 µM; 1.8% of 330,000 active; AID 2599;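 active means inhibition above about 50% at the single tested dose, limit read from the data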;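 further: plate controls were DMSO wells with enzyme for no effect and DMSO wells lacking enzyme for full effect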
SENP8 block-2: SENP8 (human) protease inhibition. 0.64% of 360,000 active. inhibition, % at 20 µM. recombinant SENP8, Nedd8 substrate fluorescence; in the data active means inhibition mostly above about 40%, no sharp cut-off; inactive means mostly below about 27%
Platelet DG rel: modulates dense granule release in human platelets; human platelet-rich plasma, SFLLRN dense granule ATP release, luminescence; 0.22% of 300,000 active; inhibition, %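 (compounds screened at 7.5 µM in platelet-rich plasma)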; AID 1663;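 active means mean replicate score, as percent of positive control, at or above 50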
SENP8 confirm: confirmation of human SENP8 protease inhibitors | shares compounds with SENP7 block | Recombinant SENP8, Z-RLRGG-aminoluciferin luminescence, 60 min | inhibition, % at 12.5 µM | 40% of 6,200 active;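 active means mean inhibition across replicates above about 50%, limit read from the data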
SENP6 conf: confirmation of human SENP6 protease inhibitors. AID 488915. shares compounds with SENP7 block. 58% of 6,200 active. recombinant SENP6, Z-RLRGG-aminoluciferin luminescence. inhibition, % at 12.5 µM
SENP7 conf: confirmation of human SENP7 protease inhibitors | shares compounds with SENP7 block | inhibition, % at 12.5 µM | recombinant SENP7, Z-RLRGG-aminoluciferin luminescence, 40 min | 69% of 6,200 active
Casp3 SENP sel: caspase-3 inhibition (SENP selectivity assay); purified caspase-3, Z-DEVD-aminoluciferin luminescence, 60 min; inhibition, % at 12.5 µM; AID 488918; shares compounds with SENP7 block; 60% of 6,200 active;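 active means mean inhibition above about 50%, limit read from the data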;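 further: plate controls were enzyme with DMSO for no effect and wells without caspase-3 for full effect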
SENP luc ctr: counter-screen for SENP inhibitors: luminescence interference. Pre-incubated SENP8/Z-RLRGG-aminoluciferin, luciferase luminescence interference. inhibition, % at 12.5 µM. 39% of 6,200 active. AID 488919. shares compounds with SENP7 block;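 active means mean inhibition above about 50% when retested at one dose, limit read from the data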;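 further: plate controls were DMSO wells with completed reaction for no effect and substrate without enzyme for full effect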
* hit, by the source's call.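 How the source made its calls, unless noted: active means mean inhibition above about 50% in the one-dose retest (limit read from the data); inactive means the rest.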

Results for N/C(=N\OC(=O)c1ccc(Cl)cc1Cl)c1ccccc1 ?
SENP1 FRET inh: 0.3; SENP7 block: 98.9*; SENP8 block-1: 93.5*; SENP6 block: 100.8*; SENP8 block-2: 17.8; Platelet DG rel: 44.8; SENP8 confirm: 98.1*; SENP6 conf: 99.2*; SENP7 conf: 103.1*; Casp3 SENP sel: 97.9*; SENP luc ctr: 97.6*

Results for Cc1ccc(/C=C2\SC(=S)N(CCC(=O)NNC(=O)c3ccc(O)cc3)C2=O)cc1 ?
SENP1 FRET inh: 0.8; SENP7 block: -3.8; SENP8 block-1: -8.1; SENP6 block: 3.0; SENP8 block-2: 22.8; Platelet DG rel: 1.4

What do the screens show for `CCn1c2ccccc2c2nnc(NN)nc21`?
SENP1 FRET inh: -0.2; SENP7 block: 7.7; SENP8 block-1: 7.4; SENP6 block: 20.8; SENP8 block-2: 32.7; Platelet DG rel: 7.2

Results for O=C(c1ccc(-c2ccccc2Cl)o1)N1CCCCCCC1 ?
SENP1 FRET inh: -1.7; SENP8 block-2: 9.6

How did Cc1c(C(=O)c2ccc(F)cc2F)c2ccccn2c1CCC#N do in these assays?
SENP1 FRET inh: -46.8; SENP7 block: 26.1; SENP8 block-1: 42.3; SENP6 block: 58.2*; SENP8 block-2: -4.5; Platelet DG rel: 4.1; SENP8 confirm: 10.8; SENP6 conf: 9.0; SENP7 conf: -4.3; Casp3 SENP sel: 3.8; SENP luc ctr: -0.6

What do the screens show for `Nc1[nH]c(=O)nc2snnc12`?
SENP1 FRET inh: 0.0; SENP8 block-2: -12.2

Results for Clc1ccccc1C=NNc1ccccn1 ?
SENP1 FRET inh: 1.0; SENP8 block-2: 9.4

Results for O=C(c1ccc(Cl)s1)N1CCc2ccccc21 ?
SENP1 FRET inh: 1.7; SENP7 block: 89.2*; SENP8 block-1: 80.7*; SENP6 block: 88.8*; SENP8 block-2: 16.3; Platelet DG rel: 1.7; SENP8 confirm: 54.3*; SENP6 conf: 67.6*; SENP7 conf: 81.2*; Casp3 SENP sel: 79.8*; SENP luc ctr: 54.3*

How did N#Cc1ccccc1NC(=O)COC(=O)c1c[nH]c2ccccc12 do in these assays?
SENP1 FRET inh: -0.2; SENP7 block: 1.6; SENP8 block-1: 7.3; SENP6 block: 5.8; SENP8 block-2: -2.2

What do the screens show for `Cc1oc2ccc(OCc3cccc(Cl)c3)cc2c1C(=O)O`?
SENP1 FRET inh: -1.1; SENP7 block: 9.0; SENP8 block-1: 71.4*; SENP6 block: 74.8*; SENP8 block-2: 20.5; Platelet DG rel: -1.3; SENP8 confirm: -2.9; SENP6 conf: 16.1; SENP7 conf: 26.0; Casp3 SENP sel: 13.8; SENP luc ctr: 35.9

How did O=C(Nc1ccc2c(c1)OCO2)c1ccc(Br)o1 do in these assays?
SENP1 FRET inh: 2.5; SENP7 block: 7.1; SENP8 block-1: 58.0*; SENP6 block: 64.6*; SENP8 block-2: 10.5; Platelet DG rel: 15.3; SENP8 confirm: 10.5; SENP6 conf: 65.4*; SENP7 conf: 89.9*; Casp3 SENP sel: 82.4*; SENP luc ctr: 67.1*

What do the screens show for `Cc1nn2cc(-c3ccccc3)nc2[nH]c1=O`?
SENP1 FRET inh: 7.5; SENP7 block: 24.0; SENP8 block-1: 38.3; SENP6 block: 72.5*; SENP8 block-2: -496.9; Platelet DG rel: 11.1; SENP8 confirm: 65.8*; SENP6 conf: 61.2*; SENP7 conf: 88.6*; Casp3 SENP sel: 88.9*; SENP luc ctr: 28.7

Results for O=C(Nc1ccccn1)c1ccc2c(c1)OCCO2 ?
SENP1 FRET inh: -1.7; SENP7 block: 79.6*; SENP8 block-1: 61.5*; SENP6 block: -7.3; SENP8 block-2: 15.5; Platelet DG rel: 34.8; SENP8 confirm: 9.4; SENP6 conf: 69.7*; SENP7 conf: 92.0*; Casp3 SENP sel: 88.9*; SENP luc ctr: 71.7*

How did Cc1cccc(C(=O)Nc2ccc(O)cc2)c1 do in these assays?
SENP1 FRET inh: 0.5; SENP7 block: 3.3; SENP8 block-1: -16.6; SENP6 block: 11.7; SENP8 block-2: 24.1; Platelet DG rel: 8.0

Results for COc1cc(SC)ccc1C(=O)Nc1ncc(C)s1 ?
SENP1 FRET inh: -0.7; SENP7 block: 93.5*; SENP8 block-1: 88.6*; SENP6 block: 95.7*; SENP8 block-2: -170.2; Platelet DG rel: 18.2; SENP8 confirm: 90.0*; SENP6 conf: 90.8*; SENP7 conf: 100.0*; Casp3 SENP sel: 89.1*; SENP luc ctr: 35.2

What do the screens show for `O=C(Nc1ccc(Cl)cn1)c1ccccc1F`?
SENP1 FRET inh: 2.2; SENP7 block: 80.4*; SENP8 block-1: 63.9*; SENP6 block: 81.8*; SENP8 block-2: -2.7; Platelet DG rel: -3.9; SENP8 confirm: 1.6; SENP6 conf: 70.8*; SENP7 conf: 93.1*; Casp3 SENP sel: 84.6*; SENP luc ctr: 42.5

Results for N/C(=N\OCC(=O)Nc1ccccc1)c1nonc1N ?
SENP1 FRET inh: 1.9; SENP7 block: 2.0; SENP8 block-1: -6.6; SENP6 block: 4.6; SENP8 block-2: 4.7; Platelet DG rel: 5.7

Results for Cc1ccc(-n2nnc(-c3cnc4ccccc4c3)n2)cc1 ?
SENP1 FRET inh: -11.3; SENP7 block: 78.6*; SENP8 block-1: 26.0; SENP6 block: 33.6; SENP8 block-2: -4.6; Platelet DG rel: -1.0; SENP8 confirm: 13.2; SENP6 conf: 17.0; SENP7 conf: 24.6; Casp3 SENP sel: 46.2; SENP luc ctr: 11.7

Results for Cc1ccc(C(=O)COC(=O)c2cccc(NC(=O)c3ccc([N+](=O)[O-])cc3[N+](=O)[O-])c2)cc1 ?
SENP1 FRET inh: 0.0; SENP7 block: 66.3*; SENP8 block-1: 34.5; SENP6 block: 66.9*; SENP8 block-2: 9.8; Platelet DG rel: 0.4; SENP8 confirm: 22.4; SENP6 conf: 43.6; SENP7 conf: 68.8*; Casp3 SENP sel: 45.1; SENP luc ctr: 46.1
